Experimental data from ChEMBL document CHEMBL3244410, “Thymidylate synthetase inhibitors. Synthesis of N-substituted 5-aminomethyl-2'-deoxyuridine 5'-phosphates” (J Med Chem, 1977).

Tests used:
[1] = biological target: T1, Thymidylate synthase (Bos taurus, UniProt Q2TA32); test: Competitive inhibition of purified calf thymus thymidylate synthetase using 5-[3H]-2'-deoxyuridine 5'-phosphate as substrate after 7 mins by double reciprocal plot method
In short: (§1)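 Thymidylate synthetase was purified from E. coli, calf thymus or Ehrlich ascites tumor cells. Inhibition constants came from double-reciprocal plots of velocity against substrate concentration. Each plot used five substrate concentrations and at least two inhibitor concentrations.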

[2] = Competitive inhibition of purified Escherichia coli thymidylate synthetase using t5-[3H]-2'-deoxyuridine 5'-phosphate as substrate after 7 mins by double reciprocal plot method; in short: as §1
[3] = biological target: Thymidylate synthase (Mus musculus, UniProt P07607); test: Competitive inhibition of purified mouse Ehrlich ascites tumor cell thymidylate synthetase using 5-[3H]-2'-deoxyuridine 5'-phosphate as substrate after 7 mins by double reciprocal plot method; in short: as §1
Sequence of Thymidylate synthase (Mus musculus, UniProt P07607) (P07607 whole entry): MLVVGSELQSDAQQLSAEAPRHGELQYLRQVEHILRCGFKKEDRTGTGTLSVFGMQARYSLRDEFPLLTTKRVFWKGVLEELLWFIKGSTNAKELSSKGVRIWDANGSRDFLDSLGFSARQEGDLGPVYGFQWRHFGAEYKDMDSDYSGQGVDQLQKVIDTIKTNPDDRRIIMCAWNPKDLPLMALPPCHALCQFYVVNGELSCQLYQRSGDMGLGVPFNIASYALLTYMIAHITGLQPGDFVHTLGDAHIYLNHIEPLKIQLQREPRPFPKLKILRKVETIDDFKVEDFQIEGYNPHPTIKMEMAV

[4] = biological target: T1, Thymidylate synthase; test: Noncompetitive inhibition of purified calf thymus thymidylate synthetase using 5-[3H]-2'-deoxyuridine 5'-phosphate as substrate after 7 mins by double reciprocal plot method; in short: as §1
[5] = Ratio of Ki for purified mouse Ehrlich ascites tumor cell thymidylate synthetase to Ki for purified calf thymus thymidylate synthetase

T1 sequence (Q2TA32 whole entry): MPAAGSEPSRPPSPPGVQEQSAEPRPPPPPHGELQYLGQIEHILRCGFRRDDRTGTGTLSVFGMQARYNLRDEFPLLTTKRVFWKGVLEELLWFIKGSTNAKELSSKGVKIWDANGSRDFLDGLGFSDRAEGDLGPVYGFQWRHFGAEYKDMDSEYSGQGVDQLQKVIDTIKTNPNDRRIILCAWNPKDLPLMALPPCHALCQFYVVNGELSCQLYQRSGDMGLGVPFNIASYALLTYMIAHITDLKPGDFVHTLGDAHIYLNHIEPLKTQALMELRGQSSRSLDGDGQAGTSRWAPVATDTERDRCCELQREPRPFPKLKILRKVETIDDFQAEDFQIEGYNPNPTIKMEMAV

Structure (SMILES)	Ki [1] [µM]	Ki [2] [µM]	Ki [3] [µM]	Ki [4] [µM]	Ratio Ki [5]
O=c1ccn([C@H]2C[C@H](O)[C@@H](COP(=O)(O)O)O2)c(=O)[nH]1 [DEOXYURIDINE MONOPHOSPHATE]	8	7.6	6.5	–	–
O=c1[nH]c(=O)n([C@H]2C[C@H](O)[C@@H](COP(=O)(O)O)O2)cc1CN1CCCC1	–	56	27	43	–
CN(C)CCNCc1cn([C@H]2C[C@H](O)[C@@H](COP(=O)(O)O)O2)c(=O)[nH]c1=O	3.1	6	14	–	4
CN(C)Cc1cn([C@H]2C[C@H](O)[C@@H](COP(=O)(O)O)O2)c(=O)[nH]c1=O	110	90	73	–	–
